Our source for the Recovery, Decrease and Delta I/I values is ChEMBL document CHEMBL1121404, “Synthesis and study of conformationally defined enantiomers of local anesthetics and conformationally defined enantiomers of fluorescent dyes designed to label electrically excitable membranes” (1980).

The first assay relates to Majidae. Put plainly: The compound was tested for its ability to block the excitability of spider crab walking leg nerve bundles, the peak action potential amplitude, upon washing in physiological saline for 20 minutes. The format is functional, organism-based. An outline of the steps: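 Spider crab (Libinia emarginata) nerve bundles exposed to 1 mM compound in bath for 20 min, then washed 20 min in physiological saline (pH 8.0); stimulation with 0.4-ms threshold pulses at 18-20 °C; value is percent recovery of peak compound action potential amplitude relative to control; mean ± SE of 4-6 experiments.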
In the case of `C[C@@H](Cc1ccc(N)cc1)N(C)C`, the Recovery came out at 100%. With `C[C@H](Cc1ccc(N)cc1)N(C)C`, the Recovery is 100%. Same read-out and setting: the same measure for `C[C@H](Cc1ccc([N+](=O)[O-])cc1)N(C)C`: 46%; for `C[C@@H](Cc1ccc([N+](=O)[O-])cc1)N(C)C`: 35%.

A further assay concerns Majidae. Put plainly: The compound was tested for its ability to block the excitability of spider crab walking leg nerve bundles, peak action potential amplitude, recorded by a pair of external Ag-AgCl electrodes. The format is functional. The gist of the method:
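Libinia emarginata claw/walking-leg nerve bundles; compound applied in external bath at 1 mM for 20 min in physiological saline (416 mM NaCl, 10 mM KCl, 11 mM CaCl2, 55 mM MgCl2, 2.5 mM NaHCO3, pH 8.0); 0.4-ms threshold pulses; 18-20 °C; % decrease in peak compound action potential amplitude via external Ag-AgCl electrodes; mean ± SE of 4-6 experiments.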
Consider `C[C@@H](Cc1ccc(N)cc1)N(C)C`, for which the Decrease was found to be 33%. Same read-out and setting: the same measure for `C[C@H](Cc1ccc(N)cc1)N(C)C`: 28%. Still for that read-out and setting: as for `C[C@H](Cc1ccc([N+](=O)[O-])cc1)N(C)C`, the figure is 93%. On the same count and under the same terms, the same measure for `C[C@@H](Cc1ccc([N+](=O)[O-])cc1)N(C)C`: 84%.

The subject of another assay is Majidae. As to the kind of experiment: The compound was tested for optical responses recorded from spider crab walking leg nerve bundles upon staining. In kind it is functional. An outline of the steps:
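Nerve bundles stained 30 min in Tris-buffered artificial sea water (pH 8) with 25-50 nM dye, poorly soluble dyes first dissolved in 0.1 mL 95% EtOH per 100 mL; excitation with 365 ± 10 nm light from xenon-mercury lamp; time-averaged fluorescence recorded with extracellular compound action potential; ΔI/I (excitation-linked change over resting intensity); mean ± SE of 2-8 experiments.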
For the molecule `C[C@@H](Cc1ccccc1)NS(=O)(=O)c1cccc2c(N(C)C)cccc12`, the Delta I/I was determined as 7e-05. Regarding `CN(C)c1cccc2c(S(=O)(=O)N[C@@H](CO)Cc3ccccc3)cccc12`, the Delta I/I is 0.00015. Turning to `C[C@@H](Cc1ccccc1)NC(=O)c1cccc2c(N(C)C)cccc12`, the Delta I/I amounted to 0.00038. `CN(C)c1cccc2c(C(=O)N[C@H](CO)Cc3ccccc3)cccc12` showed a Delta I/I of 0.00024. The molecule `CN(C)c1cccc2c(S(=O)(=O)N[C@H](CO)Cc3ccccc3)cccc12` came in with a Delta I/I of 0.00018.

Regarding `C[C@H](Cc1ccccc1)NC(=O)c1cccc2c(N(C)C)cccc12`, the Delta I/I was 0.00035. As to `CN(C)c1cccc2c(C(=O)N[C@@H](CO)Cc3ccccc3)cccc12`, the Delta I/I came out at 0.00025. Turning to `C[C@H](Cc1ccccc1)NS(=O)(=O)c1cccc2c(N(C)C)cccc12`, the Delta I/I was 8.5e-05.
